What was measured:
[1] = Displacement of [125I]hU-2 from human recombinant urotensin receptor expressed in HEK293 cells; type: cell-based
Outline: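 Radioligand binding with [125I]hU-II on membranes of HEK293 cells stably expressing recombinant human UT receptor. Ki given as the mean of at least two determinations (SD <±0.3 log units).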

[2] = biological target: Kappa-type opioid receptor (Homo sapiens, UniProt P41145); assay: Agonist activity at human kappa opioid receptor expressed in CHO-K1 cells by [35S]GTPgamma binding assay; type: functional, cell-based
Kappa-type opioid receptor, sequence (P41145 whole entry): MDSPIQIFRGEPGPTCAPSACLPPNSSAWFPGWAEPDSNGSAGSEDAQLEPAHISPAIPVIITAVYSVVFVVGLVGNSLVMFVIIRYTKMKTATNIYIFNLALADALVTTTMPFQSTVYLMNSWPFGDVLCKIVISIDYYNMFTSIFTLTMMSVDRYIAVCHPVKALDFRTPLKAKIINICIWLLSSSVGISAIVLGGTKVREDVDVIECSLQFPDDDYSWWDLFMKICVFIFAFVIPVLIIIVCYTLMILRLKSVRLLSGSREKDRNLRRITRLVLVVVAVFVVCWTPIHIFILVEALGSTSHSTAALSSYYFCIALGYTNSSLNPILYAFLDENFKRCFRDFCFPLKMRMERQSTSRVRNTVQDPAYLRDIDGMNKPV
Outline: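 Human κ-opioid receptor, membranes from BacMam-transduced CHO-K1 cells. Agonism read as [35S]GTPγS binding, detected by LEADseeker SPA. EC50 reported from a single run or as the mean of two runs (SD <±0.3 log units).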

[3] = Antagonist activity at rat urotensin receptor in Sprague-Dawley rat thoracic aorta assessed as inhibition of urotensin-mediated contraction; type: functional
Outline: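 Isolated rat aortic rings were contracted via UT, and the test agent's inhibition of that contraction was measured. The value is reported as a Kb, the mean of two determinations ± SEM.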

[4] = Displacement of [125I]hU-2 from rat recombinant urotensin receptor expressed in HEK293 cells; type: cell-based
Rattus norvegicus = organism: Rattus norvegicus; assay: Selectivity ratio of Kb for urotensin receptor in Sprague-Dawley rat thoracic aorta to Ki for rat recombinant urotensin receptor; type: tissue-based

Compound	Ki [1] [nM]	EC50 [2] [nM]	Kb [3] [nM]	Ki [4] [nM]	Ratio (Rattus norvegicus)
CN(CC(=O)N1CCN(c2ccccc2)CC1CN1CCCC1)c1ccc(Cl)c(Cl)c1 (configuration not stated)	250	1.3	–	–	–
N#Cc1cccc(S(=O)(=O)N2CCN(C(=O)Cn3c(=O)oc4ccc(Cl)cc43)C(CN3CCCC3)C2)c1 (configuration not stated)	10	630	–	–	–
CN(CC(=O)N1CCN(S(=O)(=O)c2cccc(Cl)c2)CC1CN1CCCC1)c1ccc(Cl)c(Cl)c1 (configuration not stated)	160	200	–	–	–
O=C(Cn1c(=O)oc2ccc(Cl)cc21)N1CCN(S(=O)(=O)c2cc(C(F)(F)F)ccc2Cl)CC1CN1CCCC1 (configuration not stated)	13	1000	–	–	–
COc1cccc(S(=O)(=O)N2CCN(C(=O)Cn3c(=O)oc4ccc(Cl)cc43)C(CN3CCCC3)C2)c1 (configuration not stated)	25	320	–	–	–
CN(CC(=O)N1CCN(S(C)(=O)=O)CC1CN1CCCC1)c1ccc(Cl)c(Cl)c1 (configuration not stated)	100	3	–	–	–
CC(=O)Nc1ccc(S(=O)(=O)N2CCN(C(=O)Cn3c(=O)oc4ccc(Cl)cc43)C(CN3CCCC3)C2)cc1 (configuration not stated)	2.5	1300	13.1	4	3.3
COc1cccc(N2CCN(C(=O)CN(C)c3ccc(Cl)c(Cl)c3)C(CN3CCCC3)C2)c1 (configuration not stated)	50	3.2	–	–	–
COc1ccc(S(=O)(=O)N2CCN(C(=O)Cn3c(=O)oc4ccc(Cl)cc43)C(CN3CCCC3)C2)cc1 (configuration not stated)	25	2000	–	–	–
O=C(O)c1ccc(S(=O)(=O)N2CCN(C(=O)Cn3c(=O)oc4ccc(Cl)cc43)C(CN3CCCC3)C2)cc1 (configuration not stated)	25	2000	81.8	32	2.6
O=C(O)c1ccc(S(=O)(=O)N2CCN(C(=O)Cn3c(=O)oc4ccc(Cl)cc43)C(CN3CCCC3)C2)cc1O (configuration not stated)	13	7900	10	8	1.3
CN(CC(=O)N1CCN(C(=O)Nc2ccccc2)CC1CN1CCCC1)c1ccc(Cl)c(Cl)c1 (configuration not stated)	790	4000	–	–	–
O=C(Cn1c(=O)oc2ccc(Cl)cc21)N1CCN(S(=O)(=O)c2ccccc2)CC1CN1CCCC1 (configuration not stated)	20	790	–	–	–
O=C(Cn1c(=O)oc2ccccc21)N1CCN(c2ccccc2)CC1CN1CCCC1 (configuration not stated)	130	400	–	–	–
O=C(Cn1c(=O)oc2ccccc21)N1CCN(S(=O)(=O)c2ccccc2)CC1CN1CCCC1 (configuration not stated)	500	1000	–	–	–
O=C(Cn1c(=O)oc2ccc(Cl)cc21)N1CCN(S(=O)(=O)c2ccccc2Br)CC1CN1CCCC1 (configuration not stated)	8	2000	52.8	–	–
O=C(Cc1csc2ccc(Cl)cc12)N1CCN(c2ccccc2)CC1CN1CCCC1 (configuration not stated)	63	2	–	–	–
CN(CC(=O)N1CCN(C(=O)c2ccncc2)CC1CN1CCCC1)c1ccc(Cl)c(Cl)c1 (configuration not stated)	100	630	–	–	–

Compound	Ki [1] [nM]	EC50 [2] [nM]	Kb [3] [nM]	Ki [4] [nM]	Ratio (Rattus norvegicus)
CN(CC(=O)N1CCN(C(=O)c2cccc(Cl)c2)CC1CN1CCCC1)c1ccc(Cl)c(Cl)c1 (configuration not stated)	130	> 10000	–	–	–
CN(CC(=O)N1CCN(S(=O)(=O)c2ccc(F)c(F)c2)CC1CN1CCCC1)c1ccc(Cl)c(Cl)c1 (configuration not stated)	130	400	–	–	–
CN(CC(=O)N1CCN(c2ccc(F)c(F)c2)CC1CN1CCCC1)c1ccc(Cl)c(Cl)c1 (configuration not stated)	100	6.3	–	–	–
COc1ccc(C(=O)N2CCN(C(=O)CN(C)c3ccc(Cl)c(Cl)c3)C(CN3CCCC3)C2)cc1OC (configuration not stated)	400	> 10000	–	–	–
COc1ccc(S(=O)(=O)N2CCN(C(=O)Cn3c(=O)oc4ccc(Cl)cc43)C(CN3CCCC3)C2)c(Br)c1OC (configuration not stated)	1.6	1300	14.2	10	1.4
CN(CC(=O)N1CCN(C(=O)c2ccccc2)CC1CN1CCCC1)c1ccc(Cl)c(Cl)c1 (configuration not stated)	200	7900	–	–	–
COc1cccc(S(=O)(=O)N2CCN(C(=O)CN(C)c3ccc(Cl)c(Cl)c3)C(CN3CCCC3)C2)c1 (configuration not stated)	79	79	–	–	–
CN(CC(=O)N1CCCCC1CN1CCCC1)c1ccc(Cl)c(Cl)c1 (configuration not stated)	500	3	–	–	–
CN(CC(=O)N1CCN(C(=O)c2ccc(C#N)cc2)CC1CN1CCCC1)c1ccc(Cl)c(Cl)c1 (configuration not stated)	1300	3200	–	–	–
O=C(Cn1c(C(F)(F)F)nc2ccccc21)N1CCN(c2ccccc2)CC1CN1CCCC1 (configuration not stated)	79	–	–	–	–
CN(CC(=O)N1CCN(S(=O)(=O)c2ccc(Cl)cc2)CC1CN1CCCC1)c1ccc(Cl)c(Cl)c1 (configuration not stated)	100	790	–	–	–
O=C(Cn1c(=O)oc2ccc(Cl)cc21)N1CCN(S(=O)(=O)c2cccc(C(F)(F)F)c2)CC1CN1CCCC1 (configuration not stated)	50	2000	–	–	–
CN(CC(=O)N1CCN(c2cccc(Cl)c2)CC1CN1CCCC1)c1ccc(Cl)c(Cl)c1 (configuration not stated)	63	4	–	–	–
COc1ccc(S(=O)(=O)N2CCN(C(=O)Cn3c(=O)oc4ccc(Cl)cc43)C(CN3CCCC3)C2)cc1OC (configuration not stated)	13	320	–	–	–
O=C(Cc1cccc2ccccc12)N1CCN(c2ccccc2)CC1CN1CCCC1 (configuration not stated)	320	1.6	–	–	–
CN(CC(=O)N1CCN(S(=O)(=O)c2ccccc2)CC1CN1CCCC1)c1ccc(Cl)c(Cl)c1 (configuration not stated)	20	250	–	–	–
COc1ccc(Br)cc1S(=O)(=O)N1CCN(C(=O)Cn2c(=O)oc3ccc(Cl)cc32)C(CN2CCCC2)C1 (configuration not stated)	130	790	–	–	–
